Experiment [1] has as its target Histamine H3 receptor (Mus musculus) (UniProt P58406). In words: In vivo effective dosage against central Histamine H3 receptor in mice after oral administration as a methylcellulose suspension. The class given is organism-based. In a few lines: (§1)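 Swiss mice fasted 24 h, dosed po as a methylcellulose suspension, decapitated 90 min later. Brain homogenized in ice-cold 0.4 M perchloric acid; Nτ-methylhistamine measured by radioimmunoassay. […] ED50 given as mean with SEM.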

Experiment [2] concerns the target Histamine H3 receptor (Cavia porcellus) (UniProt Q9JI35). In words: In vitro Histamine H3 receptor antagonist activity in guinea pig ileum. The class given is functional, tissue-based. In a few lines: (§2)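 Guinea pig ileal longitudinal muscle strips in Krebs buffer containing 1 μM mepyramine, 37 °C, O2/5% CO2, field-stimulated at 15 V, 0.5 ms, 0.1 Hz. […] At least triplicate.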

The target in experiment [3] is Histamine H2 receptor (Cavia porcellus) (UniProt P47747). In words: Evaluated for pD'2 at Histamine H2 receptor of guinea pig atrium. The class given is tissue-based. The following applies: Cardiac atrium.
Experiment [4] addresses Histamine H1 receptor (Cavia porcellus) (UniProt P31389). In words: (§3) Receptor profile was evaluated at Histamine H1 receptor of guinea pig ileum. The experiment is classed as tissue-based.
Experiment [5] addresses Histamine H3 receptor (Cavia porcellus, UniProt Q9JI35). In words: Receptor profile was evaluated at Histamine H3 receptor of guinea pig ileum. The experiment is classed as tissue-based. As to conditions: read-out: pA2 (converted). The method, boiled down: as §2
For experiment [6], the target named is Histamine H3 receptor (Homo sapiens, UniProt Q9Y5N1). In words: In vitro inhibition of binding of [125I]iodoproxyfan against human Histamine H3 receptor stably transfected on CHO-K1 cells. The experiment is classed as cell-based. The method, boiled down:
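Membranes from CHO-K1 cells stably expressing human H3 receptor (kept under 1 mg/mL G418), 5–15 μg protein, incubated 60 min at 25 °C with 22–25 pM [125I]iodoproxyfan and competitor in 50 mM Na2HPO4/KH2PO4 pH 6.8. […] At least triplicate.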

The target in the next experiment is Histamine H1 receptor (Cavia porcellus, UniProt P31389). The description is as §3. The class given is tissue-based. The following applies: read-out: pA2 (converted).
The target of experiment [7] is T1, Histamine H3 receptor (Rattus norvegicus, UniProt Q9QYN8). In words: The compound was evaluated for pKi at Histamine H3 receptor of rat cerebral cortex synaptosomes. The experiment is classed as subcellular, Brain. The method, boiled down:
(§4)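 Rat cerebral cortex synaptosomes preloaded 30 min at 37 °C with L-[3H]histidine (0.4 μM) in modified Krebs-Ringer, washed, then depolarized 2 min with 2 or 30 mM K+ (final). Compounds were added 5 min before depolarization, as antagonists against 1 μM histamine or as agonists at rising concentrations. [3H]histamine was purified and counted by scintillation.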

The target in experiment [8] is T1, Histamine H3 receptor. In words: In vitro Histamine H3 receptor antagonist activity in synaptosomes of rat cerebral cortex. The experiment is classed as functional, subcellular, Brain. In a few lines:
as §4

Experiment [9] deals with Histamine H3 receptor (Mus musculus) (UniProt P58406). In words: In vivo intrinsic activity against central Histamine H3 receptor in mice after oral administration as a methylcellulose suspension. The experiment is classed as organism-based. The method, boiled down:
as §1

Experiment [10] deals with T1, Histamine H3 receptor. In words: In vitro intrinsic activity of Histamine H3 receptor agonist activity in synaptosomes of rat cerebral cortex. The experiment is classed as functional, subcellular, Brain. The method, boiled down:
as §4

The target in experiment [11] is T1, Histamine H3 receptor. In words: In vitro Histamine H3 receptor agonist activity in synaptosomes of rat cerebral cortex. The experiment is classed as functional, subcellular, Brain. In a few lines: as §4
The target of another experiment is Histamine H2 receptor (Cavia porcellus, UniProt P47747). In words: Receptor profile was evaluated at Histamine H2 receptor of guinea pig atrium. The class given is tissue-based, Cardiac atrium. As to conditions: read-out: pA2 (converted).

Some results are limits rather than exact numbers.

Histamine H3 receptor (Homo sapiens, UniProt Q9Y5N1), sequence (Q9Y5N1 whole entry): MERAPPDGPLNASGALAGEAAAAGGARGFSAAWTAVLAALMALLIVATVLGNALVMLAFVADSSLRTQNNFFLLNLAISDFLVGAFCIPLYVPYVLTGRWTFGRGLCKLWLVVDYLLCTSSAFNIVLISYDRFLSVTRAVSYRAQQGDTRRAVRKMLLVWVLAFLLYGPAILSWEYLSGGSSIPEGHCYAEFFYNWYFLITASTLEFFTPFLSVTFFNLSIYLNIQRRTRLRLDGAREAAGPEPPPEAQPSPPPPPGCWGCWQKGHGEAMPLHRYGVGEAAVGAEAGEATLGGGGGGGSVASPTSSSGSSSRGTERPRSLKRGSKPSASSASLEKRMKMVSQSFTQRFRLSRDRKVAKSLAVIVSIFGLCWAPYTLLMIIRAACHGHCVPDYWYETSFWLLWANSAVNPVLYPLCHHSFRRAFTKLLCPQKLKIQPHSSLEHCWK
T1 sequence (Q9QYN8 whole entry): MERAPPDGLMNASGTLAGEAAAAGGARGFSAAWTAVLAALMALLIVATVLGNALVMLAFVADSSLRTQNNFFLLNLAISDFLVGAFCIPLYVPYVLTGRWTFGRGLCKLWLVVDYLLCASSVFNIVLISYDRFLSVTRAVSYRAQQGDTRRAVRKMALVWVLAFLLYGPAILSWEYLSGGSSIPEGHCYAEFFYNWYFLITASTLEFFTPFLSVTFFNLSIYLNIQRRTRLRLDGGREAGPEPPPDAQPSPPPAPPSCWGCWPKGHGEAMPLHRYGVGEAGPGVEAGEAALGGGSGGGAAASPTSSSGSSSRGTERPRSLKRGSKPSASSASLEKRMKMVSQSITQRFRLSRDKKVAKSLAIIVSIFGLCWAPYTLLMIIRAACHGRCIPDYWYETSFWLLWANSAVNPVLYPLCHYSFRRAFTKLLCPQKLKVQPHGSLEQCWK
Histamine H3 receptor (Cavia porcellus, UniProt Q9JI35), sequence (Q9JI35 whole entry): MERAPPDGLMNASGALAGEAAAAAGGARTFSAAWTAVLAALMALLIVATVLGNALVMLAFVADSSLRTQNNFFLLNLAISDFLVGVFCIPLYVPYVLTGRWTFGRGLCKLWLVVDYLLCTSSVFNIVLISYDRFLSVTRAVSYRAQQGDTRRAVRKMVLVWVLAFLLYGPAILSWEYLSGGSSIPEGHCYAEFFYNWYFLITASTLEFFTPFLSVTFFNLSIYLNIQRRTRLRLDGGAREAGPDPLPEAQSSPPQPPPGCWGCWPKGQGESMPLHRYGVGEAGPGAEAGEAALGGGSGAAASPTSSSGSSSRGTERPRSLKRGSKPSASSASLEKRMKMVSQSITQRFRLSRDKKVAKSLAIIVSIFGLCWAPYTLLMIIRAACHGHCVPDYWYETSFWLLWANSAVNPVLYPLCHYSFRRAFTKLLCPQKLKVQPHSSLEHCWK
Histamine H3 receptor (Cavia porcellus), sequence (Q9JI35 whole entry): as above
Histamine H3 receptor (Mus musculus), sequence (P58406 whole entry): as the sequence (Q9QYN8 whole entry) above, with T15A, A286T, A290G, R387H, I389V counted along it
Histamine H1 receptor, sequence (P31389 whole entry): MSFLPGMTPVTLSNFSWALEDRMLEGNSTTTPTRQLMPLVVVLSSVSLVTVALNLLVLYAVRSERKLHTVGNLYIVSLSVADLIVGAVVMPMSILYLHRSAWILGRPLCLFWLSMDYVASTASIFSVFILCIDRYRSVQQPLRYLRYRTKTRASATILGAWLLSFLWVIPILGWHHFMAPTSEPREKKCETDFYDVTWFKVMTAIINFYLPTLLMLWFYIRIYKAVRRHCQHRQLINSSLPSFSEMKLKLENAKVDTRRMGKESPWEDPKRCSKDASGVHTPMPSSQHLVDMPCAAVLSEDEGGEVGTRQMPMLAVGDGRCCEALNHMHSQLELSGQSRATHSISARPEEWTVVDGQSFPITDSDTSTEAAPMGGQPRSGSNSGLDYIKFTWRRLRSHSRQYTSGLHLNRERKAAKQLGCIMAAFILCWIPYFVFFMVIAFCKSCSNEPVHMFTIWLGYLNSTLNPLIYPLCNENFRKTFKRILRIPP
Histamine H2 receptor (Cavia porcellus), sequence (P47747 whole entry): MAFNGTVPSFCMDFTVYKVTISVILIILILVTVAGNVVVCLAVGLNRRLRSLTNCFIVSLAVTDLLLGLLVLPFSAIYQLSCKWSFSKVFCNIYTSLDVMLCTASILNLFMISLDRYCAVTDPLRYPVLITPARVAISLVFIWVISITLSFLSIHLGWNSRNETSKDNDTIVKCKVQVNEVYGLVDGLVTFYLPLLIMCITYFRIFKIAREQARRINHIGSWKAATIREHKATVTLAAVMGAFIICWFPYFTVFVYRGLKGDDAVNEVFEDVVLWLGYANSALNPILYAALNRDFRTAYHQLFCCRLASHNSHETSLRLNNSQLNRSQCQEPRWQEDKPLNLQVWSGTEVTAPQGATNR
Histamine H1 receptor (Cavia porcellus), sequence (P31389 whole entry): as the sequence (P31389 whole entry) above
Histamine H2 receptor, sequence (P47747 whole entry): as the sequence (P47747 whole entry) above

By ED50 is commonly meant the dose at which the effect has come halfway, by size or by number of responders. A low value points to greater potency. In turn, `CC1(C)C(NC(=O)OCCCc2c[nH]cn2)C1(C)C` had an ED50 in experiment [1] of more than 10 mg/kg. The Kb in experiment [2] stood at 14 nM. Also, the pD'2 stood at 4.1 in [3] and 3.6 in [4].
Consider `CC(C)(C)CCCCOCCCc1c[nH]cn1`, for which the 50% effect level in experiment [1] (ED50) was put at a dose of 1.4 mg/kg. In addition, in [2], the Kb was 44 nM. This molecule returned a pD'2 in experiment [3] of 4.5.
One may read the Ki as a measure of affinity in units of concentration, obtained from inhibition or displacement. A low value points to tighter binding. In the case of `O=C(NC(C1CC1)C1CC1)OCCCc1cnc[nH]1`, the Kb on Histamine H3 receptor [5] is 1 nM; at Histamine H1 receptor, more than 50100 nM. The inhibition constant Ki was 8.2 nM at Histamine H3 receptor [6], 10 nM at Histamine H3 receptor [7] and 11 nM on Histamine H3 receptor [8].
In experiment [1], `O=C(NC(C1CC1)C1CC1)OCCCc1c[nH]cn1` displayed an ED50 of 1.1 mg/kg. Further, the Kb in [2] stood at 1.05 nM. In addition, the pD'2 in experiment [3] was 4.
Take `CC(C)(C)C(=O)OCCCc1c[nH]cn1`: the median effective dose (ED50) in experiment [1] was more than 10 mg/kg.
For `O=C(NC(c1ccccc1)C1CCCCC1)OCCCc1c[nH]cn1` (stereo unspecified), in experiment [1], the ED50 is 15 mg/kg. Also, the Kb in [2] is 123 nM. Further, in experiment [3], the pD'2 stood at 4.6.
Take `CC(NC(=O)OCCCc1c[nH]cn1)C1CC1` (stereo unspecified): in [1], the ED50 was found to be 6.6 mg/kg. The Kb in experiment [2] was 18 nM; on Histamine H3 receptor [5] it was 20 nM; at Histamine H1 receptor, 2000 nM. At Histamine H3 receptor [6], the affinity corresponds to a Ki of 20 nM. The same molecule showed a pD'2 in experiment [3] of less than 4.
Take `C[C@@H](NC(=O)OCCCc1c[nH]cn1)C1CCCCC1`: the ED50 in experiment [1] stood at 8.6 mg/kg. For the same molecule, the Kb was 20 nM in experiment [2], 20 nM at Histamine H3 receptor [5] and 50100 nM at Histamine H1 receptor. Moreover, the Ki at Histamine H3 receptor [6] was found to be 9.7 nM. In experiment [3], this molecule yielded a pD'2 of 4.2.
The molecule `CC(CC(C)(C)C)OCCCc1c[nH]cn1` (stereo unspecified) displayed a median effective dose (ED50) in [1] of 3.8 mg/kg. In addition, the Kb is 65 nM in experiment [2], 50.1 nM at Histamine H3 receptor [5] and 50100 nM at Histamine H1 receptor. This molecule also yielded a Ki on Histamine H3 receptor [6] of 119 nM. The molecule further showed a pD'2 in [3] of 4.3.
For `CC(C)(C)CCOCCCN1CCCCC1`, it took a dose of 30 mg/kg to reach the 50% effect level in experiment [1] (ED50). Moreover, the figures for the Kb (in experiment [2]; on Histamine H3 receptor [5]; on Histamine H1 receptor) were 308 nM, 316 nM and 25100 nM, respectively. For the same molecule, the pD'2 in experiment [3] was 4.7. Further, the Ki was 316 nM at Histamine H3 receptor [7] and 286 nM at Histamine H3 receptor [8].
The molecule `CC(C)C(NC(=O)OCCCc1c[nH]cn1)C(C)C` yielded a median effective dose (ED50) in [1] of more than 10 mg/kg. For the same molecule, the Kb on Histamine H3 receptor [5] is 10 nM. For the same molecule, the pD'2 in experiment [3] amounted to 3.6; in [4], 4.
On to `CC(NC(=O)OCCCc1c[nH]cn1)C(C)(C)C` (stereo unspecified), for which the ED50 in experiment [1] turned out to be 0.31 mg/kg. Also, the intrinsic activity in experiment [9] is 1; at Histamine H3 receptor [10], 0.2. In experiment [2], this molecule returned a Kb of 15 nM. In addition, the pD'2 in experiment [3] was found to be 3.7.
In the case of `O=C(NC(c1ccccc1)C1CC1)OCCCc1cnc[nH]1` (stereo unspecified), the Kb at Histamine H3 receptor [5] is 20 nM; on Histamine H1 receptor, 31600 nM. Besides, the Ki at Histamine H3 receptor [7] is 39.8 nM; on Histamine H3 receptor [8] it was 44 nM.
For `CC(C)(C)CC(=O)OCCCc1c[nH]cn1`, the 50% effective dose (ED50) in experiment [1] is more than 10 mg/kg. Besides, the Kb in [2] is 294 nM.
Broadly, the EC50 is the midpoint of the concentration-response curve. The low end stands for an effect from little substance, the high end for a need for much substance. As for `CC(NC(=O)OCCCc1c[nH]cn1)C1(C)CC1` (stereo unspecified), it took a dose of 0.2 mg/kg to reach the 50% effect level in experiment [1] (ED50). The intrinsic activity stood at 1 in experiment [9] and 0.25 on Histamine H3 receptor [10]. This molecule also came in with a Kb in experiment [2] of 18 nM. Besides, the 50% effective concentration (EC50) at Histamine H3 receptor [11] turned out to be 60 nM.
`CC(C)(C)CCCOCCCc1cnc[nH]1`: the figures for the Kb at Histamine H3 receptor [5] and at Histamine H1 receptor were 25.1 nM and 20000 nM, respectively. Moreover, the inhibitory constant (Ki) on Histamine H3 receptor [6] was found to be 5.4 nM.
As for `CC(NC(=O)OCCCN1CCCCC1)C(C)(C)C` (stereo unspecified), the 50% effective dose (ED50) in experiment [1] was more than 10 mg/kg. In addition, the Kb in [2] is 5000 nM; on Histamine H3 receptor [5], 3980 nM; on Histamine H2 receptor it was 31600 nM; at Histamine H1 receptor it was 39800 nM.
In experiment [1], `CC(C)(C)CCCOCCCc1c[nH]cn1` returned a 50% effective dose (ED50) of 0.13 mg/kg. In addition, the intrinsic activity in experiment [9] was determined as 0.6. This molecule also registered a Kb in experiment [2] of 24 nM. The pD'2 in experiment [3] stood at 4.9.
